Where a SMILES comes first, the peptide text is derived from it. [ ]: non-standard residue; d: D form. Cha = N[C@@H](CC1CCCCC1)C(=O)O; βAla = NCCC(=O)O
How the values were obtained:
Substance-K receptor [1] = molecular target: T1, Substance-K receptor (Oryctolagus cuniculus, UniProt P79218); assay: Antagonist activity at NK-2 tachykinin receptors in rabbit pulmonary artery; type: functional; details: for Kb: read-out: pA2 (converted)
T1 sequence (P79218 whole entry): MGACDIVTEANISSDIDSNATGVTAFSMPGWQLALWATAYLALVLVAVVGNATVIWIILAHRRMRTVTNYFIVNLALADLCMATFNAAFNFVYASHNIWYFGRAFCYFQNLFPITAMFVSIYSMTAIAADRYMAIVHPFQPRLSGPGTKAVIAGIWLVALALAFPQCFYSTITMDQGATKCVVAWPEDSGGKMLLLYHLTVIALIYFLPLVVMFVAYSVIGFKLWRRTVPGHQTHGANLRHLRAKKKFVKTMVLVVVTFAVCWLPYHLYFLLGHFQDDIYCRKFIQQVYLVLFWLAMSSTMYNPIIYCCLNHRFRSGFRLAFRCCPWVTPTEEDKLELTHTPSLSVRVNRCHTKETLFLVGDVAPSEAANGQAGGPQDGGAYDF
Outline: (§1)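 Isolated tissues from male New Zealand rabbits (2.5-3 kg) or male Syrian golden hamsters (90-130 g). Endothelium-denuded pulmonary artery strips (rabbit) or tracheal rings (hamster) were used for isometric tension in oxygenated (96% O2/4% CO2) Krebs. Thiorphan, captopril and bestatin were added 15 min before agonist. Cumulative NKA curves were repeated after 15 min antagonist incubation, with one concentration per experiment and at least three concentrations. pA2 came from constrained Schild plots (≥9 experiments).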

Substance-K receptor [2] = molecular target: T2, Substance-K receptor (Mesocricetus auratus, UniProt P51144); assay: Tested for antagonist activity at NK-2 tachykinin receptors in hamster trachea; type: functional; details: for Kb: read-out: pA2 (converted); outline: as §1
T2 sequence (P51144 whole entry): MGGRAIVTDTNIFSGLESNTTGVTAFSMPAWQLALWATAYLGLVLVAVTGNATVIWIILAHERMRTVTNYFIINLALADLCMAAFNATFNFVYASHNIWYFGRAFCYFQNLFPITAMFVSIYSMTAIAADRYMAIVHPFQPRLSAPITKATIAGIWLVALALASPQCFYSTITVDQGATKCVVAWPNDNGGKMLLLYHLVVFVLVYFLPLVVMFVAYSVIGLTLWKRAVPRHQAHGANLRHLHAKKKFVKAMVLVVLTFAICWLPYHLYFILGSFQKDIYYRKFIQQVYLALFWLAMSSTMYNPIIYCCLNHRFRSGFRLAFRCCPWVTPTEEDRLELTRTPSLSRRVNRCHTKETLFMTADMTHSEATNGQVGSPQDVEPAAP

[3] = Tested for capacity factors by reversed phase HPLC (C18, solvent system 1)
[4] = molecular target: T3, Substance-K receptor (Oryctolagus cuniculus) (UniProt P79218); details: filed as agonist
T3 sequence (whole entry): T1 sequence (P79218 whole entry)

[5] = molecular target: T3, Substance-K receptor (Oryctolagus cuniculus)
Substance-K receptor [6] = molecular target: T1, Substance-K receptor; assay: Tested for antagonist activity at NK-2 tachykinin receptors in rabbit pulmonary artery; details: read-out: pA2 (converted)

SMILES	Kb (Substance-K receptor [1])	Kb (Substance-K receptor [2])	k' [3]	other results
CC(C)C[C@@H]1CN[C@@H](CCCCNC(=O)OCc2ccccc2)C(=O)N[C@@H](CCC(N)=O)C(=O)N[C@@H](Cc2c[nH]c3ccccc23)C(=O)N[C@@H](Cc2ccccc2)C(=O)NCCC(=O)N1	0.129 µM	0.00676 µM	–	–
CC(C)C[C@@H]1CN[C@@H](CC(N)=O)C(=O)N[C@@H](CCC(N)=O)C(=O)N[C@@H](Cc2c[nH]c3ccccc23)C(=O)N[C@@H](Cc2ccccc2)C(=O)NCCC(=O)N1	0.692 µM	0.11 µM	–	–
CC(C)C[C@@H]1CN[C@@H](CC(N)=O)C(=O)N[C@H](CCC(N)=O)C(=O)N[C@@H](Cc2c[nH]c3ccccc23)C(=O)N[C@H](Cc2ccccc2)C(=O)NCCC(=O)N1	–	–	7.7	–
CC(C)C[C@@H]1CN[C@@H](CC(C)C)C(=O)N[C@@H](CCC(N)=O)C(=O)N[C@@H](Cc2c[nH]c3ccccc23)C(=O)N[C@@H](Cc2ccccc2)C(=O)NCCC(=O)N1	0.112 µM	0.0158 µM	–	–
CC(C)C[C@@H]1CN[C@@H](Cc2ccc3ccccc3c2)C(=O)N[C@@H](CCC(N)=O)C(=O)N[C@@H](Cc2c[nH]c3ccccc23)C(=O)N[C@@H](Cc2ccccc2)C(=O)NCCC(=O)N1	–	–	–	pA2 (Substance-K receptor [1]): 7.37; pA2 (Substance-K receptor [2]): 8.79
CC(C)C[C@@H]1CN[C@@H](CCCCN)C(=O)N[C@H](CCC(N)=O)C(=O)N[C@@H](Cc2c[nH]c3ccccc23)C(=O)N[C@H](Cc2ccccc2)C(=O)NCCC(=O)N1	–	–	6.8	pA2 [4]: Agonist; pD2 [5]: 5.96
CC(C)C[C@@H]1CN[C@@H](CC(=O)O)C(=O)N[C@H](CCC(N)=O)C(=O)N[C@@H](Cc2c[nH]c3ccccc23)C(=O)N[C@H](Cc2ccccc2)C(=O)NCCC(=O)N1	–	–	7.9	–
CC(C)C[C@@H]1CN[C@@H](CC(=O)O)C(=O)N[C@@H](CCC(N)=O)C(=O)N[C@@H](Cc2c[nH]c3ccccc23)C(=O)N[C@@H](Cc2ccccc2)C(=O)NCCC(=O)N1	1.07 µM	0.0676 µM	–	–
CC(C)C[C@@H]1CN[C@@H](CC2CCCCC2)C(=O)N[C@@H](CCC(N)=O)C(=O)N[C@@H](Cc2c[nH]c3ccccc23)C(=O)N[C@@H](Cc2ccccc2)C(=O)NCCC(=O)N1	–	0.000871 µM	–	Kb (Substance-K receptor [6]): 0.0389 µM
CC(C)C[C@@H]1CN[C@@H](CC2CCCCC2)C(=O)N[C@H](CCC(N)=O)C(=O)N[C@@H](Cc2c[nH]c3ccccc23)C(=O)N[C@H](Cc2ccccc2)C(=O)NCCC(=O)N1	–	–	11.6	–
CC(C)C[C@@H]1CN(C)[C@@H](CC2CCCCC2)C(=O)N[C@H](CCC(N)=O)C(=O)N[C@@H](Cc2c[nH]c3ccccc23)C(=O)N[C@H](Cc2ccccc2)C(=O)NCCC(=O)N1	–	–	13.1	–
CC(C)C[C@@H]1CN[C@@H](CCCCN)C(=O)N[C@@H](CCC(N)=O)C(=O)N[C@@H](Cc2c[nH]c3ccccc23)C(=O)N[C@@H](Cc2ccccc2)C(=O)NCCC(=O)N1	–	0.309 µM	–	–
CSCC[C@@H]1NC[C@@H](CC(C)C)NC(=O)CCNC(=O)[C@@H](Cc2ccccc2)NC(=O)[C@H](Cc2c[nH]c3ccccc23)NC(=O)[C@@H](CCC(N)=O)NC1=O	–	–	9.6	–
CC(C)C[C@@H]1NC(=O)CCNC(=O)[C@H](Cc2ccccc2)NC(=O)[C@H](Cc2c[nH]c3ccccc23)NC(=O)[C@H](CCC(N)=O)NC(=O)[C@H](CC2CCCCC2)NC1=O (cyclo([Cha]QWF[βAla]L))	1.45 µM	0.0316 µM	–	–
CC(C)C[C@@H]1CN(C)[C@@H](CC2CCCCC2)C(=O)N[C@@H](CCC(N)=O)C(=O)N[C@@H](Cc2c[nH]c3ccccc23)C(=O)N[C@@H](Cc2ccccc2)C(=O)NCCC(=O)N1	0.117 µM	0.0038 µM	–	–
CC(C)C[C@@H]1CN[C@@H](CC(C)C)C(=O)N[C@H](CCC(N)=O)C(=O)N[C@@H](Cc2c[nH]c3ccccc23)C(=O)N[C@H](Cc2ccccc2)C(=O)NCCC(=O)N1	–	–	9.9	–
CSCC[C@@H]1NC[C@@H](CC(C)C)NC(=O)CCNC(=O)[C@H](Cc2ccccc2)NC(=O)[C@H](Cc2c[nH]c3ccccc23)NC(=O)[C@H](CCC(N)=O)NC1=O	0.224 µM	0.0129 µM	–	–

Second part, led by results:

Kb (Substance-K receptor [1])	Kb (Substance-K receptor [2])	k' [3]	SMILES	other results
–	–	12	CC(C)C[C@@H]1CN[C@@H](Cc2ccc3ccccc3c2)C(=O)N[C@H](CCC(N)=O)C(=O)N[C@@H](Cc2c[nH]c3ccccc23)C(=O)N[C@H](Cc2ccccc2)C(=O)NCCC(=O)N1	–
0.0794 µM	0.0186 µM	–	CC(C)C[C@@H]1CN[C@@H](Cc2ccccc2)C(=O)N[C@@H](CCC(N)=O)C(=O)N[C@@H](Cc2c[nH]c3ccccc23)C(=O)N[C@@H](Cc2ccccc2)C(=O)NCCC(=O)N1	–
–	–	11.9	CC(C)C[C@@H]1CN[C@@H](CCCCNC(=O)OCc2ccccc2)C(=O)N[C@H](CCC(N)=O)C(=O)N[C@@H](Cc2c[nH]c3ccccc23)C(=O)N[C@H](Cc2ccccc2)C(=O)NCCC(=O)N1	–
–	–	11.1	CC(C)C[C@@H]1CN[C@@H](CCC(=O)NCc2ccccc2)C(=O)N[C@H](CCC(N)=O)C(=O)N[C@@H](Cc2c[nH]c3ccccc23)C(=O)N[C@H](Cc2ccccc2)C(=O)NCCC(=O)N1	–
0.0155 µM	0.00055 µM	–	CC(C)C[C@@H]1CN[C@@H](CCC(=O)NCc2ccccc2)C(=O)N[C@@H](CCC(N)=O)C(=O)N[C@@H](Cc2c[nH]c3ccccc23)C(=O)N[C@@H](Cc2ccccc2)C(=O)NCCC(=O)N1	–
–	–	10.5	CC(C)C[C@@H]1CN[C@@H](Cc2ccccc2)C(=O)N[C@H](CCC(N)=O)C(=O)N[C@@H](Cc2c[nH]c3ccccc23)C(=O)N[C@H](Cc2ccccc2)C(=O)NCCC(=O)N1	–

— ChEMBL document CHEMBL1127378, “Influence of lipophilicity on the biological activity of cyclic pseudopeptide NK-2 receptor antagonists” (J Med Chem, 1994)
